Holding throughout (assay type): functional
Assay [1] can be described thus: Antiproliferative activity against human D283 cells assessed as growth inhibition after 48 hrs by sulforhodamine B assay relative to control. As to conditions: D283, 48 h. The gist of the method: (§1)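 D283 medulloblastoma cells grown in IMEM with 5% FBS and 0.3% gentamycin at 37 °C, 5% CO2, plated at 4000–6000 cells/well overnight. Compound in DMSO (0.5% v/v final), triplicate wells, 48 h. Because cells adhere poorly, 20% TCA added directly to the medium for fixation. SRB absorbance referenced to vehicle and time-0 plates; TGI by nonlinear regression, n = 3, mean ± SEM.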
(In general: In SRB staining, fixed cells bind dye roughly in proportion to their protein.)

Assay [2] can be described thus: Antiproliferative activity against human SJCRH30 cells assessed as growth inhibition after 48 hrs by sulforhodamine B assay. Summed up: (§2)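 A-673, SJCRH30 and Hep293TT cells in RPMI-1640 with 5% FBS and 0.5% gentamycin at 37 °C, 5% CO2, seeded at 4000–6000 cells/well and adhered overnight. DMSO solutions added to triplicate wells (0.5% v/v DMSO final) for 48 h. Medium removed, cells fixed with 10% TCA, SRB absorbance compared with vehicle and time-0 plates. TGI from nonlinear regression; n = 3, mean ± SEM.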

Assay [3] deals with Hep293TT. Briefly: Antiproliferative activity against human Hep293TT cells assessed as growth inhibition after 48 hrs by sulforhodamine B assay. Summed up: as §2
Assay [4] concerns A673. In words: Antiproliferative activity against human A673 cells assessed as growth inhibition after 48 hrs by sulforhodamine B assay. Conditions: A673, 48 h. Summed up:
as §2

In assay [5] the test system is Hep293TT. Briefly: Antiproliferative activity against human Hep293TT cells assessed as growth inhibition after 48 hrs by sulforhodamine B assay relative to control. Summed up:
as §2

Assay [6] has as its system A673. Briefly: Antiproliferative activity against human A673 cells assessed as growth inhibition after 48 hrs by sulforhodamine B assay relative to control. Conditions: A673, 48 h. Summed up:
as §2

The nature of assay [7]: Antiproliferative activity against human SJCRH30 cells assessed as growth inhibition after 48 hrs by sulforhodamine B assay relative to control. Summed up: as §2
The nature of assay [8]: Antiproliferative activity against human D283 cells assessed as growth inhibition after 48 hrs by sulforhodamine B assay. As to conditions: D283, 48 h. The gist of the method:
as §1

For `C=CC(=C)CCC1(C)C(C)CC(=O)C23C(=C[C@H](OC(=O)CC(C)C)CC12)[C@@H](OC(C)=O)O[C@H]3OC(C)=O` (some centres undefined), the Emax in assay [1], in assay [5], in assay [6] and in assay [7] was 100% throughout. Further, the concentration for total growth inhibition (TGI) (in general, the concentration at which net growth stops) in assay [2] stood at 670 nM; in assay [3], 1000 nM; in assay [4], 1100 nM; in assay [8] it was 660 nM.

On to `C=CC(=C)CCC1(C)C(C)CC(=O)C23C(=C[C@H](OC(=O)CCC)CC12)[C@@H](OC(C)=O)O[C@H]3OC(C)=O` (some centres undefined), for which the Emax in assay [1], in assay [5], in assay [6] and in assay [7] was 100% each time. Further, the TGI in assay [2] stood at 500 nM; in assay [3], 900 nM; in assay [4] it was 1000 nM; in assay [8] it was 600 nM.

On to `C=CC(=C)CCC1(C)C(C)CC(=O)C23C(=C[C@H](OC(=O)C(C)C)CC12)[C@@H](OC(C)=O)O[C@H]3OC(C)=O` (some centres undefined), for which the Emax in assay [1], in assay [5], in assay [6] and in assay [7] was 100% throughout. Further, the TGI in assay [2] was 2300 nM; in assay [3], 3200 nM; in assay [4] it was 4100 nM; in assay [8], 2300 nM.

For `C=CC(=C)CCC1(C)C(C)CC(=O)C23C(=C[C@H](OC(=O)[C@@H](C)CC)CC12)[C@@H](OC(C)=O)O[C@H]3OC(C)=O` (some centres undefined), the Emax in assay [1], in assay [5], in assay [6] and in assay [7] was 100% in each case. Further, the TGI came out at 730 nM in assay [2], 800 nM in assay [3], 1200 nM in assay [4] and 660 nM in assay [8].

On to `C=CC(=C)CCC1(C)C(C)CC(O)C23C(=C[C@H](OC(=O)CC)CC12)[C@@H](OC(C)=O)O[C@H]3OC(C)=O` (some centres undefined), for which the Emax in assay [1], in assay [5], in assay [6] and in assay [7] was 100% each time. The concentration for total growth inhibition (TGI) in assay [2] came out at 360 nM; in assay [3], 300 nM; in assay [4] it was 900 nM; in assay [8], 500 nM.

On to `C=CC(=C)CCC1(C)C(C)CC(=O)C23C(=C[C@H](OC(=O)CC)CC12)[C@@H](OC(C)=O)O[C@H]3OC(C)=O` (some centres undefined), for which the Emax in assay [1], in assay [5], in assay [6] and in assay [7] was 100% in each case. In addition, the total growth inhibition concentration (TGI) in assay [2] was 520 nM; in assay [3], 1000 nM; in assay [4], 1100 nM; in assay [8], 700 nM.

Regarding `C=CC(=C)CCC1(C)C(C)CC(O)C23C(=C[C@H](OC(=O)CC(C)C)CC12)[C@@H](OC(C)=O)O[C@H]3OC(C)=O` (some centres undefined), the Emax in assay [1], in assay [5], in assay [6] and in assay [7] was 100% each time. Further, the concentration for total growth inhibition (TGI) in assay [2] is 340 nM; in assay [3], 220 nM; in assay [4], 700 nM; in assay [8] it was 360 nM.

On to `C=CC(=C)CCC1(C)C(C)CC(O)C23C(=C[C@H](OC(=O)/C(C)=C\C)CC12)[C@@H](OC(C)=O)O[C@H]3OC(C)=O` (some centres undefined), for which the Emax in assay [1], in assay [5], in assay [6] and in assay [7] was 100% in each case. Further, the total growth inhibition concentration (TGI) was determined as 440 nM in assay [2], 280 nM in assay [3], 1000 nM in assay [4] and 700 nM in assay [8].

Consider `C=CC(=C)CCC1(C)C(C)CC(O)C23C(=C[C@H](OC(=O)[C@@H](C)CC)CC12)[C@@H](OC(C)=O)O[C@H]3OC(C)=O` (some centres undefined), for which the Emax in assay [1], in assay [5], in assay [6] and in assay [7] was 100% throughout. Also, the TGI in assay [2] was determined as 800 nM; in assay [3], 600 nM; in assay [4], 1700 nM; in assay [8], 1100 nM.

For `C=CC(=C)CCC1(C)C(C)CC(=O)C23C(=C[C@H](OC(=O)/C(C)=C\C)CC12)[C@@H](OC(C)=O)O[C@H]3OC(C)=O` (some centres undefined), the Emax in assay [1], in assay [5], in assay [6] and in assay [7] was 100% each time. In addition, the total growth inhibition concentration (TGI) was 1900 nM in assay [2], 1800 nM in assay [3], 3100 nM in assay [4] and 2000 nM in assay [8].

Turning to `CCC1=C[C@@H]2CN(C1)Cc1c([nH]c3ccccc13)[C@@](C(=O)OC)(c1cc3c(cc1OC)N(C)[C@H]1[C@@](O)(C(=O)OC)[C@H](OC(C)=O)[C@]4(CC)C=CCN5CC[C@]31[C@@H]54)C2` [VINORELBINE], the TGI was determined as 6 nM in assay [2], 80 nM in assay [3], 6 nM in assay [4] and 80 nM in assay [8].

Values taken from ChEMBL document CHEMBL4480434, “Anacolosins A-F and Corymbulosins X and Y, Clerodane Diterpenes from Anacolosa clarkii Exhibiting Cytotoxicity toward Pediatric Cancer Cell Lines” (2019).
